Active and inactive are the calls of the source. The rule behind the calls is not given here.
Assays:
[1] = tested on: K562; test: Antiproliferative activity against human K562 cells after 72 hrs by CellTiter-Glo assay; type: functional, cell-based; settings: K562, 72 h
In short: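 K562 leukemia cells exposed to increasing concentrations for 72 h; growth and viability read by CellTiter-Glo luminescence.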

[2] = species on record: Homo sapiens; test: Inhibition of human recombinant UAE assessed as inhibition of UbcH6-Ub complex formation at 0.001 to 10 uM after 1.5 hrs by Western blot analysis
In short: (§1)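 Cell-free gel assay. Purified human recombinant E1 incubated with its matching Ub/Ubl and E2 in 50 mM HEPES pH 7.4, 5 mM MgCl2, 1–20 μM ATP. Inhibitor at 0, 0.001, 0.01, 0.1, 1 or 10 μM, 1.5 h at room temperature. Products resolved by SDS-PAGE, immunoblotted and detected by ECL; densitometry used for semiquantitation.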

[3] = target: T1, NEDD8-activating enzyme E1 catalytic subunit (Homo sapiens) (UniProt Q8TBC4); test: Inhibition of UBA3-mediated NEDD8 activation at […] after 1.5 hrs by Western blot analysis
T1 sequence (whole entry): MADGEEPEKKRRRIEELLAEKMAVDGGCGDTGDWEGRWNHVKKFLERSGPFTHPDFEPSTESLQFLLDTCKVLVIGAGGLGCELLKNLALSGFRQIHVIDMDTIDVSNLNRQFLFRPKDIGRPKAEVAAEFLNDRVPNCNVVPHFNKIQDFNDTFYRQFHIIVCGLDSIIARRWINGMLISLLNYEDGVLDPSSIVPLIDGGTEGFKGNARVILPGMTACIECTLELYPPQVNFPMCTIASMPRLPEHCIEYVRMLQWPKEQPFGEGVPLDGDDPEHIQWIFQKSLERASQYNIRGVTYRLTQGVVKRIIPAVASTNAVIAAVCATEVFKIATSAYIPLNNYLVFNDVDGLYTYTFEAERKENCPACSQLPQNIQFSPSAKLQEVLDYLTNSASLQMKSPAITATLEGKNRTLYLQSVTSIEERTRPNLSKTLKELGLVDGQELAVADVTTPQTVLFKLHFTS

[4] = target: Ubiquitin-like modifier-activating enzyme 5 (Homo sapiens) (UniProt Q9GZZ9); test: Inhibition of human recombinant UBA5 assessed as inhibition of […]-UFM1 complex formation at 10 uM after 1.5 hrs by Western blot analysis; in short: as §1
[5] = target: SUMO-activating enzyme (Homo sapiens) (UniProt Q9UBE0+Q9UBT2); test: Inhibition of human recombinant SAE1/2 assessed as inhibition of SUMO1-UbcH9 complex formation at 0.001 to 10 uM after 1.5 hrs by Western blot analysis; type: protein-complex assay; in short: as §1
[6] = target: T2, NEDD8-activating enzyme E1 regulatory subunit (Homo sapiens) (UniProt Q13564); test: Inhibition of APPBP1-mediated NEDD8 activation at […] after 1.5 hrs by Western blot analysis
T2 sequence (whole entry): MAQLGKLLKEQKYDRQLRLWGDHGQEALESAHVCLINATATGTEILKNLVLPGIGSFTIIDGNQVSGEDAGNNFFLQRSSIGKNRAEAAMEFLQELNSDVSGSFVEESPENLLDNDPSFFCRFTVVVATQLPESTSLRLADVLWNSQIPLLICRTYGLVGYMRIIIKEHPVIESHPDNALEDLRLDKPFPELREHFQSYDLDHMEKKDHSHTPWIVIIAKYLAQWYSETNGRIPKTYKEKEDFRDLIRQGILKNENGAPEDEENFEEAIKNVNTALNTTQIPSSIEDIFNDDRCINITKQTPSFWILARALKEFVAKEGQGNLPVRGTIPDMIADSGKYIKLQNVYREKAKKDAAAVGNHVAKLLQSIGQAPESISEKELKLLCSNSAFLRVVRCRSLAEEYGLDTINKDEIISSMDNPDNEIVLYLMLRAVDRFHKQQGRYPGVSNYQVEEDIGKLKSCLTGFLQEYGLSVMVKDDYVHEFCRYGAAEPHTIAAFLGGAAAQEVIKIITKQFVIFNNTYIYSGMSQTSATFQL

[7] = species on record: Homo sapiens; test: Inhibition of human recombinant NAE assessed as inhibition of NEDD8-UbcH12 complex formation at 0.001 to 10 uM after 1.5 hrs by Western blot analysis; in short: as §1

Ubiquitin-like modifier-activating enzyme 5 (Homo sapiens), sequence (Q9GZZ9 whole entry): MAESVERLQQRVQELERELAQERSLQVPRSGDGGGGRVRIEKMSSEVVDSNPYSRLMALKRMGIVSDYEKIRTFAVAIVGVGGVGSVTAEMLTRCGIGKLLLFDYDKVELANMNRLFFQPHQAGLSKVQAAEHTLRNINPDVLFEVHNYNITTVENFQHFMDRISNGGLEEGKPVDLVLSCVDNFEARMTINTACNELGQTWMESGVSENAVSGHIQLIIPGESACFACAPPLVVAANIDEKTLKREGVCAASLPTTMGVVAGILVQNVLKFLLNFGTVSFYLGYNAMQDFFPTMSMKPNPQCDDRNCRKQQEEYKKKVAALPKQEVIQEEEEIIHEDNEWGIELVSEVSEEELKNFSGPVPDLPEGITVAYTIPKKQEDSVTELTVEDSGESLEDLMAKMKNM

EC50 [1]: 125 nM
inhibition [2]: Active
inhibition [3]: Active
inhibition [4]: inactive
inhibition [5]: Active
inhibition [6]: Active
inhibition [7]: Active
SMILES: NS(=O)(=O)OC[C@H]1O[C@@H](n2cnc3c(N[C@H]4CCc5ccccc54)ncnc32)[C@H](O)[C@@H]1O

Source: ChEMBL document CHEMBL2016531, “Identification of NAE Inhibitors Exhibiting Potent Activity in Leukemia Cells: Exploring the Structural Determinants of NAE Specificity” (ACS Med Chem Lett, 2011)
